A short description of data set [1]: Permeability from apical to basolateral side of human Caco2 cells. In kind it is ADME, cell-based. The conditions noted are these: Caco-2, read-out: permeability. A general note: Passage across Caco-2 layers is used to estimate intestinal permeability.
Data set [2] in a line: Permeability from basolateral to apical side of human Caco2 cells. In kind it is ADME, cell-based. The conditions noted are these: Caco-2, read-out: permeability.
The nature of data set [3]: Volume of distribution at steady state in Wistar Han rat at 1 mg/kg, iv. The class given is ADME, organism-based. Also on record: dose 1 mg/kg, route intravenous. The conditions noted are these: in vivo, read-out: Vdss. The method in brief: (§1)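 Wistar Han or Sprague Dawley rats given 1 mg/kg iv as a solution or 5 mg/kg po as a suspension. Plasma taken at several time points and quantified by HPLC-MS/MS. Parameters derived by non-compartmental analysis.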

A short description of data set [4]: Mean residence time in Wistar Han rat at 1 mg/kg, iv. In kind it is ADME, organism-based. Also noted: dose 1 mg/kg, route intravenous. The conditions noted are these: in vivo. The method in brief:
as §1

Data set [5] in a line: Oral bioavailability in Wistar Han rat at 5 mg/kg. The class given is ADME, organism-based. The conditions noted are these: in vivo. The method in brief:
as §1

Data set [6] can be described thus: Ratio of drug uptake in brain to plasma of Wistar Han rat. In kind it is ADME. As to conditions: brain and plasma, read-out: BPR.
A short description of data set [7]: Oral bioavailability in Wistar Han rat at 10 mg/kg. The class given is ADME, organism-based. As to conditions: in vivo. In a few lines: (§2)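 Wistar Han rats dosed orally with a suspension, at 10 mg/kg or 10 µmol/kg. Plasma taken at several time points and quantified by HPLC-MS/MS. Bioavailability derived by non-compartmental analysis.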
Data set [8] in a line: Volume of distribution at steady state in Wistar Han rat at […], iv. In kind it is ADME, organism-based. As to conditions: in vivo, read-out: Vdss.
Data set [9] can be described thus: Mean residence time in Wistar Han rat at […], iv. The class given is ADME, organism-based. The conditions noted are these: in vivo.
Data set [10] can be described thus: Oral bioavailability in Wistar Han rat at 10 umol/kg. In kind it is ADME, organism-based. As to conditions: in vivo. The method in brief: as §2

In general, MRT refers to the average time that molecules of a dose stay in the body. A word on the bioavailability: it is the share of a dose that reaches the circulation, judged against a reference dose that is usually intravenous. Low readings indicate poor availability, high ones good availability.

Take `CC(C)(C)c1cc(NC(=O)[C@@H]2CCCN2c2ccc(Cl)cc2)no1`: in data set [1], the Papp A→B worked out at 24 ×10⁻⁶ cm/s. For the same molecule, in data set [2], the Papp B→A was 18 ×10⁻⁶ cm/s. Besides, in data set [3], the Vd was 7.9 L/kg. This molecule had an MRT in data set [4] of 1 h. Besides, the bioavailability in [5] turned out to be 5%.
For `CC(C)(C)c1cc(NC(=O)[C@@H]2CCC(=O)N2c2ccc(Cl)cc2)on1`, the Papp A→B in data set [1] stood at 11 ×10⁻⁶ cm/s. The Papp B→A in [2] came out at 23 ×10⁻⁶ cm/s. Further, in data set [3], the Vd amounted to 4.5 L/kg. The molecule further came in with an MRT in data set [4] of 1.3 h. For the same molecule, the Kp in data set [6] stood at 0.41. For the same molecule, the bioavailability in [7] is 44%.
Regarding `CC(C)(C)c1cc(NC(=O)[C@@H]2CCC(=O)N2c2ccc(C(F)(F)F)cc2)on1`, the Papp A→B in [1] turned out to be 14 ×10⁻⁶ cm/s. The Papp B→A in data set [2] is 7.5 ×10⁻⁶ cm/s. In data set [8], the Vd was 3.8 L/kg. In [9], this molecule gave an MRT of 6 h. The molecule also showed a bioavailability in [10] of 88%. In addition, the Kp in data set [6] came to 0.9.
Regarding `CC(C)(C)c1cc(NC(=O)[C@@H]2C[C@@H](O)CN2CC2CCOCC2)on1` (relative stereo), the Vd in data set [8] was 1.3 L/kg. The same molecule yielded a mean residence time MRT in data set [9] of 0.34 h. The bioavailability in data set [10] came to 18%.

Source of the values: ChEMBL document CHEMBL3352390, “Selective CB2 receptor agonists. Part 2: Structure-activity relationship studies and optimization of proline-based compounds” (Bioorg Med Chem Lett, 2015).
